Measured values from ChEMBL document CHEMBL3232883, “Triaryl-substituted Schiff bases are high-affinity subtype-selective ligands for the estrogen receptor” (J Med Chem, 2014).
Activity calls are given as the source filed them. The calls are words filed in the database; no cut-off is given here.

What was measured:
[1] = target: T1, Estrogen receptor beta (Homo sapiens, UniProt Q92731); experiment: Agonist activity at ERbeta (unknown origin) expressed in human HepG2 cells assessed as transcriptional activation after 24 hrs by ERE-luciferase reporter gene assay relative to 17beta-estradiol; assay type: cell-based
In short: (§1)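 HepG2 cells were cotransfected with a 3×ERE-luciferase reporter (10 μg) plus an ERα or ERβ expression vector (1.6 μg) per 10 cm dish. The next day they were replated at 20 000 cells/well in phenol red-free medium with 10% charcoal-dextran-stripped FBS and held overnight. Cells were then dosed over a 12-point range of 10 μM to 100 pM. Luciferase was read after 24 h, with DMSO set as 0% and the top of the E2 curve as 100%.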

[2] = target: T2, Estrogen receptor (Homo sapiens) (UniProt P03372); experiment: Antagonist activity at ERalpha (unknown origin) expressed in human HepG2 cells assessed as inhibition of transcriptional activation after 24 hrs by ERE-luciferase reporter gene assay relative to 17beta-estradiol; assay type: cell-based
T2 sequence (whole entry): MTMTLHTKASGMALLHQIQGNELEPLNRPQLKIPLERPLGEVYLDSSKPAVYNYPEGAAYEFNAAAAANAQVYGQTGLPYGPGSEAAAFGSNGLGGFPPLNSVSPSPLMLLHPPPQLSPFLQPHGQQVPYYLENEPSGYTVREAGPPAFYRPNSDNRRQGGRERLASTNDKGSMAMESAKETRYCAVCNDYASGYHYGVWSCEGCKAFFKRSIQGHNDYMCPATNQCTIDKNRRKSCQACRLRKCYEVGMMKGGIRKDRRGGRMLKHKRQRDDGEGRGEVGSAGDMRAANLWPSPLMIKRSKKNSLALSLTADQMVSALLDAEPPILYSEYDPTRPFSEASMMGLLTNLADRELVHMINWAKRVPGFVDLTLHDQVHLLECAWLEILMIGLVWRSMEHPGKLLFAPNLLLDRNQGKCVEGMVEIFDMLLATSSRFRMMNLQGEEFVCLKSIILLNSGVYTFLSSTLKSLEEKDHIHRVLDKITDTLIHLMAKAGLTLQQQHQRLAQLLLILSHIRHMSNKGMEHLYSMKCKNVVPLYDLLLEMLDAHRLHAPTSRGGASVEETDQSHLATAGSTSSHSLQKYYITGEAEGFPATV
In short: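 Antagonist mode used HepG2 cells cotransfected with a 3×ERE-luciferase reporter plus an ERα expression vector and steroid-deprived in phenol red-free medium with 10% charcoal-dextran-stripped FBS. Cells received 10 nM estradiol together with increasing compound concentrations across a 10 μM to 100 pM dose curve. Luciferase was measured after 24 h and normalized to DMSO (0%) and the top of the E2 curve (100%).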

[3] = target: T2, Estrogen receptor (Homo sapiens); experiment: Agonist activity at ERalpha (unknown origin) expressed in human HepG2 cells assessed as transcriptional activation after 24 hrs by ERE-luciferase reporter gene assay relative to 17beta-estradiol; assay type: cell-based; in short: as §1
[4] = tested on: HepG2; experiment: Agonist activity at ERalpha (unknown origin) harboring N-terminal AF1 domain deleted mutant expressed in human HepG2 cells assessed as transcriptional activation after 24 hrs by ERE-luciferase reporter gene assay; assay type: cell-based
[5] = target: T1, Estrogen receptor beta; experiment: Displacement of [3H]-estradiol from human full-length ERbeta after 18 to 24 hrs by competitive radiometric binding assay relative to estradiol
[6] = target: T1, Estrogen receptor beta; experiment: Antagonist activity at ERbeta (unknown origin) expressed in human HepG2 cells assessed as inhibition of 17beta-estradiol-induced transcriptional activation after 24 hrs by ERE-luciferase reporter gene assay; assay type: cell-based
In short: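 ERβ-transfected, steroid-deprived HepG2 cells carrying a 3×ERE-luciferase reporter were co-treated with 10 nM estradiol and test ligand over a range of 10 μM to 100 pM. Luciferase was read after 24 h, with each plate normalized to DMSO (0%) and the maximal E2 response (100%). IC50 and % efficacy were derived from the dose curves.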

[7] = organism: Homo sapiens; experiment: Selectivity ratio of RBA for human full length ERbeta to RBA for human full-length ERalpha
[8] = target: T2, Estrogen receptor (Homo sapiens); experiment: Displacement of [3H]-estradiol from human full-length ERalpha after 18 to 24 hrs by competitive radiometric binding assay relative to estradiol
[9] = target: T3, Estrogen receptor (Homo sapiens, UniProt P03372); experiment: Agonist activity at ERalpha (unknown origin) expressed in human HepG2 cells assessed as transcriptional activation after 24 hrs by ERE-luciferase reporter gene assay; assay type: cell-based
T3 sequence (P03372 whole entry): T2 sequence (whole entry)
In short: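 HepG2 cells were grown in DMEM with 10% FBS and transfected with a 3×ERE-luciferase reporter plus an ERα or ERβ expression vector. The next day cells were moved to phenol red-free medium with 10% charcoal-dextran-stripped FBS, plated at 20 000 cells/well and left overnight. Ligand was then added as a 12-point dose curve from 10 μM to 100 pM. Luciferase was read after 24 h, normalized to DMSO as 0% and the top of the E2 curve as 100%.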

T1 sequence (Q92731 whole entry): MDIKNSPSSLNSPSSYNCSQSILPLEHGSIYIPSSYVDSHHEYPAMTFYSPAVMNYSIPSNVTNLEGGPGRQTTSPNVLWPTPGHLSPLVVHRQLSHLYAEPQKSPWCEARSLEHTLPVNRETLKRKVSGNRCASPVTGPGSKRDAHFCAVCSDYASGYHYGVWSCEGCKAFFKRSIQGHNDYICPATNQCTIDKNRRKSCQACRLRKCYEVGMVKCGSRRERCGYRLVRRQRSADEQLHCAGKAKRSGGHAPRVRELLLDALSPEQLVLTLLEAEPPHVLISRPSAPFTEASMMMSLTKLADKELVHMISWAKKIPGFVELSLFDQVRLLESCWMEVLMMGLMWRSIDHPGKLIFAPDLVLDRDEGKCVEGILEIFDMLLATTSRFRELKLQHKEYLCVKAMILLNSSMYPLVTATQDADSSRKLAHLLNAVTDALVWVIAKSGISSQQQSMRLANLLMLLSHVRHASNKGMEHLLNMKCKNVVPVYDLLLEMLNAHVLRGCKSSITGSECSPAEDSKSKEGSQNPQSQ

SMILES | Efficacy [1] [%] | Efficacy [2] [%] | Efficacy [3] [%] | Activity [4] | RBA [5] [%] | IC50 [6] [nM] | Selectivity ratio [7] | RBA [8] [%] | EC50 [9] [nM]
Oc1ccc(C(=Nc2ccc(Cl)cc2)c2ccc(O)cc2)cc1 | 9 | 138 | 114 | inactive | 127 | 9 | 2.6 | 49.2 | 2
Oc1ccc(/N=C/c2ccccc2O)cc1 | – | – | – | – | < 3 | – | – | < 3 | –
Oc1ccc(/C(=N\c2ccccc2Cl)c2ccc(O)cc2O)cc1 | 54 | 136 | 113 | inactive | 77.9 | 6 | 0.8 | 96.7 | 0.1
Cc1cccc(/N=C(\c2ccc(O)cc2)c2ccc(O)cc2O)c1 | 9 | 101 | 95 | inactive | 38.1 | 51 | 2.5 | 15.3 | 14
COc1ccc(/N=C(\c2ccccc2)c2ccc(O)cc2O)cc1 | – | – | – | – | 5.55 | – | 0.49 | 11.3 | –
Oc1ccc(/C(=N\c2ccc(F)cc2)c2ccc(O)cc2O)cc1 | 23 | 124 | 108 | inactive | 27.7 | 139 | 1.3 | 21.1 | 10
C/C(=N\c1ccc(O)cc1)c1ccc(O)cc1 | – | – | – | – | < 3 | – | – | < 3 | –
Oc1ccc(/C(=N\c2cccc(C(F)(F)F)c2)c2ccc(O)cc2O)cc1 | 11 | 95 | 100 | inactive | 72.1 | 28 | 2.6 | 28.2 | 57
Cc1ccccc1N=C(c1ccc(O)cc1)c1ccc(O)cc1 | 8 | 149 | 103 | inactive | 116 | 6 | 2.8 | 40.6 | 7
Cc1cccc(C)c1N=C(c1ccc(O)cc1)c1ccc(O)cc1 | – | – | – | – | 2.91 | – | 1.9 | 1.56 | –
Cc1ccc(N=C(c2ccc(O)cc2)c2ccc(O)cc2)cc1 | 7 | – | – | inactive | 20.1 | 45 | 2 | 10 | –
Oc1ccc(C(=Nc2ccc(Br)cc2)c2ccc(O)cc2)cc1 | 11 | 128 | 105 | inactive | 94.1 | 6 | 2.3 | 41.5 | 1
COc1ccc(N=C(c2ccc(O)cc2)c2ccc(O)cc2)cc1 | – | – | – | – | 3.98 | – | 0.9 | 4.41 | –
Oc1ccc(/C(=N\c2cccc(Cl)c2)c2ccc(O)cc2O)cc1 | 15 | 118 | 117 | inactive | 61.6 | 67 | 1.6 | 37.6 | 15
Oc1ccc(/N=C(\c2ccc(O)cc2)c2ccc(O)cc2O)cc1 | 51 | 108 | 97 | inactive | 1.23 | 417 | 0.5 | 2.25 | 7
COc1ccc(/C(=N\c2ccc(O)cc2)c2ccc(O)cc2O)cc1 | – | – | – | – | 39.2 | – | 3.2 | 11.9 | –
Oc1ccc(C(=Nc2ccc(F)cc2)c2ccc(O)cc2)cc1 | 10 | 113 | 114 | inactive | 45.6 | 7 | 2.3 | 19.7 | 2
Oc1ccc(C(=Nc2cccc(C(F)(F)F)c2)c2ccc(O)cc2)cc1 | 3 | 104 | 89 | inactive | 139 | 24 | 4.2 | 33.4 | 23
Oc1ccc(C(=Nc2cccc(Cl)c2)c2ccc(O)cc2)cc1 | 10 | 109 | 102 | inactive | 114 | 16 | 2.5 | 41.8 | 10
Oc1ccc(C(=Nc2ccccc2Cl)c2ccc(O)cc2)cc1 | 37 | 83 | 104 | inactive | 97 | 19 | 1.5 | 62.8 | 1
Oc1ccc(C(=Nc2ccccc2)c2ccc(O)cc2)cc1 | 34 | 126 | 110 | – | 31.5 | 13 | 2.2 | 14.1 | 3
